The values that follow come from ChEMBL document CHEMBL4732114, “Design and structural optimization of novel 2H-benzo[h]chromene derivatives that target AcrB and reverse bacterial multidrug resistance” (Eur J Med Chem, 2021).

Data set [1] is described as follows: Toxicity in multidrug-resistant Escherichia coli BW25113 assessed as growth inhibition by two-fold broth dilution method. Background: In broth dilution the organism is exposed to a series of concentrations in liquid medium.
Data set [2] can be described thus: Toxicity in multidrug-resistant Escherichia coli BW25113 harboring AcrB deletion mutant assessed as growth inhibition by two-fold broth dilution method.
Another data set concerns Escherichia coli. As to the kind of experiment: Antibacterial activity against multidrug-resistant Escherichia coli BW25113 harboring AcrB deletion mutant by two-fold broth dilution method. Type of data set: functional. An outline of the steps: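 Two-fold broth dilution MIC against an isogenic BW25113 strain with AcrB deleted, run alongside the AcrB-expressing parent. The test was done to define sub-inhibitory levels for later checkerboard work.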

Data set [3] addresses T1, Multidrug efflux pump subunit AcrB (Escherichia coli (strain K12)) (UniProt P31224).
T1 sequence (whole entry): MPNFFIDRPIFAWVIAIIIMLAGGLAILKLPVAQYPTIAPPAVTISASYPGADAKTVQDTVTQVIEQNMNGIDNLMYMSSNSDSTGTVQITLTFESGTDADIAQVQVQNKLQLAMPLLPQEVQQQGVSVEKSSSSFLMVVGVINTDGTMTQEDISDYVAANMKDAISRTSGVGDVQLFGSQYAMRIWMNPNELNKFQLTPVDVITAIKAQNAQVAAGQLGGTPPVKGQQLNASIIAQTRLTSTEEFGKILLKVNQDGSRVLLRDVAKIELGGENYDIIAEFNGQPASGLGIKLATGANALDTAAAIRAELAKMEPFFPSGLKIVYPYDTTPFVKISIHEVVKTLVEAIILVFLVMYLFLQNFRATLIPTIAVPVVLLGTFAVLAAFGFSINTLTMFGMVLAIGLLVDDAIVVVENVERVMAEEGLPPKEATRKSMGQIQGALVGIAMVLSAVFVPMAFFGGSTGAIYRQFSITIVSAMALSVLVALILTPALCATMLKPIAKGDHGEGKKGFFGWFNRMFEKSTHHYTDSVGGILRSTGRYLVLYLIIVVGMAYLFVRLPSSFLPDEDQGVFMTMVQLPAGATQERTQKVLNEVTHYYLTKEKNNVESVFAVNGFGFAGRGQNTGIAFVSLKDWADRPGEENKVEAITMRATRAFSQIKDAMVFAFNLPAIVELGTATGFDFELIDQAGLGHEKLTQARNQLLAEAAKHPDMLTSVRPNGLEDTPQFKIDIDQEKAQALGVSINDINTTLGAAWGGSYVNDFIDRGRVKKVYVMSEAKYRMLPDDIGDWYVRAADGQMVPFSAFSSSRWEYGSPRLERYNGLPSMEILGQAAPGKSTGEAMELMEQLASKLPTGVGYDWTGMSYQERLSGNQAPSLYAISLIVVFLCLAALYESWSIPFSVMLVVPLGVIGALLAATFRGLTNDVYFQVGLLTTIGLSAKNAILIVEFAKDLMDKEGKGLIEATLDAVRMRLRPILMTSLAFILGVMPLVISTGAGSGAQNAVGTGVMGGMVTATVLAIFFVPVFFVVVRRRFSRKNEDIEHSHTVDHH
The data set can be described thus: Inhibition of AcrB in multidrug-resistant Escherichia coli BW25113 assessed as potentiation of chloramphenicol-induced antibacterial activity by measuring chloramphenicol MIC at 16 ug/ml by checkerboard titration method (reference value: 8 ug/ml). The following applies: dose 16.0 µg/ml.

Data set [4] has as its target T1, Multidrug efflux pump subunit AcrB (Escherichia coli (strain K12)). The data set can be described thus: Inhibition of AcrB in multidrug-resistant Escherichia coli BW25113 assessed as potentiation of levofloxacin-induced antibacterial activity by measuring levofloxacin MIC at 32 ug/ml by checkerboard titration method (reference value: 0.06 ug/ml). The following applies: dose 32.0 µg/ml.

Data set [5] has the same target. The following applies: Escherichia coli BW25113; dose 32.0 µg/ml.
Data set [6] relates to Cell membrane. As to the kind of experiment: Induction of outer membrane permeabilization in wild type Escherichia coli BW25113 assessed as increase in nitrocefin hydrolysis at 128 ug/ml in presence of CCCP by spectroscopic analysis. The following applies: dose 128 µg/ml. An outline of the steps: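 Intact E. coli were treated with 10 μM CCCP to block nitrocefin efflux, then given compound, nothing, or polymyxin B as permeabilizer control. Nitrocefin was added, and hydrolysis by periplasmic β-lactamase was followed as the rise in absorbance at 490 nm. Duplicate experiments were run on different days.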

Data set [7] addresses T1, Multidrug efflux pump subunit AcrB (Escherichia coli (strain K12)). The data set can be described thus: Inhibition of AcrB in multidrug-resistant Escherichia coli BW25113 assessed as potentiation of tetraphenylphosphonium-induced antibacterial activity by measuring tetraphenylphosphonium MIC at 16 ug/ml by checkerboard titration method (reference value: 1024 ug/ml). As to conditions: dose 16.0 µg/ml.

Data set [8] has the same target. As to the kind of experiment: Inhibition of AcrB in Escherichia coli BW25113 assessed as reduction in glucose-induced nile red efflux at 50 uM preincubated for 15 mins followed by nile red addition and incubated for 3 hrs in shaker in presence of CCCP by fluorimetric analysis. The following applies: time 3.25 hrs. The procedure, abridged: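 Wild-type and AcrB-deleted cells were preloaded with Nile Red, with or without compound. Fluorescence was recorded, and efflux was triggered at 100 s with 0.2% glucose. Traces were compared with the deletion-strain level. Triplicate experiments used different cell batches.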

For data set [9] the target is unchanged. As to the kind of experiment: Inhibition of AcrB in multidrug-resistant Escherichia coli BW25113 assessed as potentiation of chloramphenicol-induced antibacterial activity by measuring chloramphenicol MIC at 32 ug/ml by checkerboard titration method (reference value: 8 ug/ml). As to conditions: dose 32.0 µg/ml.
Data set [10] shares this target. As to conditions: Escherichia coli BW25113; dose 64.0 µg/ml.
For data set [11] the target is unchanged. The data set can be described thus: Inhibition of AcrB in multidrug-resistant Escherichia coli BW25113 assessed as potentiation of tetraphenylphosphonium-induced antibacterial activity by measuring tetraphenylphosphonium MIC at 8 ug/ml by checkerboard titration method (reference value: 1024 ug/ml). As to conditions: dose 8.0 µg/ml.
Data set [12] shares this target. As to conditions: Escherichia coli BW25113; dose 16.0 µg/ml.
Data set [13] concerns Cell membrane. As to the kind of experiment: Induction of inner membrane permeabilization in wild type Escherichia coli BW25113 assessed as perturbation of proton motive force at 32 ug/ml measured after 10 mins in presence of CCCP and glucose by Di0C2(3) probe based fluorescence assay. As to conditions: escherichia coli bw25113, 10 min, dose 32 µg/ml. The procedure, abridged:
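Cell suspensions were left untreated or exposed to 8-128 µg/mL compound for 10 min. DiOC₂(3) was then added and fluorescence followed to a plateau. Cells were re-energized with 0.5% glucose, and the rise in fluorescence was read as membrane-potential build-up. CCCP was added last to dissipate the potential.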

Data set [14] addresses T1, Multidrug efflux pump subunit AcrB (Escherichia coli (strain K12)). The data set can be described thus: Inhibition of AcrB in multidrug-resistant Escherichia coli BW25113 assessed as potentiation of erythromycin-induced antibacterial activity by measuring erythromycin MIC at 8 ug/ml by checkerboard titration method (reference value: 64 ug/ml). The following applies: dose 8.0 µg/ml.

The target is the same in data set [15]. As to the kind of experiment: Inhibition of AcrB in multidrug-resistant Escherichia coli BW25113 assessed as potentiation of erythromycin-induced antibacterial activity by measuring erythromycin MIC at 16 ug/ml by checkerboard titration method (reference value: 64 ug/ml). The following applies: dose 16.0 µg/ml.
The target is the same in data set [16]. As to the kind of experiment: Inhibition of AcrB in multidrug-resistant Escherichia coli BW25113 assessed as potentiation of erythromycin-induced antibacterial activity by measuring erythromycin MIC at 32 ug/ml by checkerboard titration method (reference value: 64 ug/ml). The following applies: dose 32.0 µg/ml.
The target is the same in data set [17]. The data set can be described thus: Inhibition of AcrB in multidrug-resistant Escherichia coli BW25113 assessed as potentiation of chloramphenicol-induced antibacterial activity by measuring chloramphenicol MIC at 8 ug/ml by checkerboard titration method (reference value: 8 ug/ml). As to conditions: dose 8.0 µg/ml.
The target is the same in data set [18]. The data set can be described thus: Inhibition of AcrB in multidrug-resistant Escherichia coli BW25113 assessed as potentiation of levofloxacin-induced antibacterial activity by measuring levofloxacin MIC at 8 ug/ml by checkerboard titration method (reference value: 0.06 ug/ml). As to conditions: dose 8.0 µg/ml.
Data set [19] has the same target. The data set can be described thus: Inhibition of AcrB in multidrug-resistant Escherichia coli BW25113 assessed as potentiation of tetraphenylphosphonium-induced antibacterial activity by measuring tetraphenylphosphonium MIC at 32 ug/ml by checkerboard titration method (reference value: 1024 ug/ml). The following applies: dose 32.0 µg/ml.
For data set [20] the target is unchanged. The following applies: Escherichia coli BW25113; dose 8.0 µg/ml.
Data set [21] shares this target. As to conditions: Escherichia coli BW25113; dose 128.0 µg/ml.
The target is the same in data set [22]. The data set can be described thus: Inhibition of AcrB in multidrug-resistant Escherichia coli BW25113 assessed as potentiation of levofloxacin-induced antibacterial activity by measuring levofloxacin MIC at 16 ug/ml by checkerboard titration method (reference value: 0.06 ug/ml). The following applies: dose 16.0 µg/ml.

In brackets after ≈: the same amount, converted by molar mass. Activity calls are given as the source filed them. No cut-off for these calls is given here.

In the case of `CC1CN(C(=O)c2cc3c(OCc4ccc([N+](=O)[O-])cc4)cccc3c3c2CCC(C)(C)O3)CC(C)O1` (centres undefined), the MIC was more than 512 µg/mL in [1] and more than 128 µg/mL in data set [2].

In the data set on Escherichia coli, `CO[C@H]1/C=C/O[C@@]2(C)Oc3c(C)c(O)c4c(O)c(c(/C=N/N5CCN(C)CC5)c(O)c4c3C2=O)NC(=O)/C(C)=C\C=C\[C@H](C)[C@H](O)[C@@H](C)[C@@H](O)[C@@H](C)[C@H](OC(C)=O)[C@@H]1C` [RIFAMPIN] had an MIC of 16 µg/mL (≈ 19.4 µM).

`c1ccc([P+](c2ccccc2)(c2ccccc2)c2ccccc2)cc1` [TETRAPHENYLPHOSPHONIUM] returned an MIC with Escherichia coli of 32 µg/mL.

Consider `CC1(C)CCc2c(-c3nnco3)cc3c(OCc4ccc(F)cc4)cccc3c2O1`, for which the MIC in [3] amounted to 8 µg/mL; in [4], 0.06 µg/mL; in data set [5] it was 16 µg/mL (≈ 39.6 µM); in data set [7] it was 512 µg/mL; in [9] it was 8 µg/mL; in [10], 16 µg/mL (≈ 39.6 µM). Moreover, the MIC in data set [1] worked out at 64 µg/mL (≈ 158 µM); in data set [11] it was 1020 µg/mL; in data set [12] it was 16 µg/mL (≈ 39.6 µM); in data set [14] it was 64 µg/mL; in data set [15], 64 µg/mL; in data set [2], 64 µg/mL (≈ 158 µM). The MIC came out at 32 µg/mL in [16]; 8 µg/mL in data set [17]; 0.06 µg/mL in data set [18]; 512 µg/mL in data set [19]; 16 µg/mL (≈ 39.6 µM) in data set [20]; 16 µg/mL (≈ 39.6 µM) in data set [21]. In addition, in data set [22], the MIC was determined as 0.06 µg/mL. The Activity result with Cell membrane [6] and in the data set on Cell membrane [13] was “Not Active” in each case. Besides, the inhibition result in [8] is “Active”.

For the compound `C[C@H]1COc2c(N3CCN(C)CC3)c(F)cc3c(=O)c(C(=O)O)cn1c23.C[C@H]1COc2c(N3CCN(C)CC3)c(F)cc3c(=O)c(C(=O)O)cn1c23.O` [LEVOFLOXACIN], the MIC with Escherichia coli turned out to be 0.04 µg/mL.

In the data set with Escherichia coli, `CC[C@H]1OC(=O)[C@H](C)[C@@H](O[C@H]2C[C@@](C)(OC)[C@@H](O)[C@H](C)O2)[C@H](C)[C@@H](O[C@@H]2O[C@H](C)C[C@H](N(C)C)[C@H]2O)[C@](C)(O)C[C@@H](C)C(=O)[C@H](C)[C@@H](O)[C@]1(C)O` [ERYTHROMYCIN] yielded an MIC of 4 µg/mL (≈ 5.45 µM).

Compound `O=C(N[C@H](CO)[C@H](O)c1ccc([N+](=O)[O-])cc1)C(Cl)Cl` [CHLORAMPHENICOL] had an MIC with Escherichia coli of 2 µg/mL (≈ 6.19 µM).
